# An excerpt weighted towards active compounds, which were near 2% of everything screened.
# PfM18AAP inh-1 = PfM18AAP enzyme inhibition; recombinant PfM18AAP, H-Glu-NHMec fluorogenic cleavage; inhibition, % at 7.35 µM; hit rate 1.2% among 290,000;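 active means inhibition above the campaign mean inhibition over all tested compounds plus 3 SD, cut at about 28% in these data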;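 further: 0% = plate median of test compound wells and 100% = 2 mM ZnCl2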
# TNF necrop inh = blocks TNF-alpha induced death of Jurkat FADD-/- cells | hit rate 0.068% among 220,000 | AID 463075 | Jurkat FADD-/- TNF necroptosis rescue, ATP luminescence, 24 h; 0 = TNF only, 100 = no-TNF cells | activation (protection from cell death), % at 10 µM;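 active means activation, meaning protection from cell death, of at least 50% relative to plate controls; inactive means activation below 50%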;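 further: necroptosis triggered by 40 ng/mL TNF-alpha added together with compound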
# RBBP9 inhibitor = blocks human serine hydrolase RBBP9. hit rate 0.2% among 220,000. inhibition, % at 7.94 µM. recombinant RBBP9, FP-Rh probe fluorescence polarization;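 active means inhibition above the campaign mean of all tested compounds plus 3 SD, cut at about 14% in these data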;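 further: plate controls were DMSO wells with RBBP9 for no effect and wells lacking RBBP9 protein for full effect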
# Target sequence (O75884 whole entry, looked up): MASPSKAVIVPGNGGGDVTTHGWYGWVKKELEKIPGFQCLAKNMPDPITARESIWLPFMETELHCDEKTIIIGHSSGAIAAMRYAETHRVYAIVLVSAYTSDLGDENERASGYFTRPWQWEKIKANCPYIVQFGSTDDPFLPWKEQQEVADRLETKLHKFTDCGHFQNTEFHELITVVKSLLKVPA
#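 System: RBBP9 protein / Buffer or medium: Tris/NaCl buffer pH 8.0 with 0.1% Pluronic / Probe or stimulus: Serine-hydrolase probe FP-Rh, 375 nM pre-mixing / Dosing: 7.94 µM single dose, 0.794% DMSO / Times: enzyme-compound preincubation 30 min, then probe labeling 45 min, 25 °C / Technique: fluorescence polarization (mP), excitation 525 nm, emission 598 nm / Replication: singlicate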
# Hep lipid drop = hepatic lipid droplet formation modulation; AML12 mouse hepatocytes, oleate lipid droplets, BODIPY imaging; hit rate 0.4% among 240,000; inhibition, % at 6.5 µM; AID 1656;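 active means lipid droplet intensity inhibited by at least 50%, with more than 500 cells counted; inconclusive means wells with under 300 cells, treated as cytotoxic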
#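 Material – AML12 mouse liver cells · Also added – oleate loading, 100 µM · Compound dosing – 6.5 µM single-point dosing · Times – overnight treatment with compound plus oleate · Measured by – fluorescence imaging, 20x objective, two fields per well · Read-out – percent inhibition of filter-corrected integrated lipid droplet intensity per well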
# L929 necroptosis = blocks zVAD induced death of L929 cells. L929 zVAD necroptosis rescue, ATP luminescence, 24 h; with zVAD 60 µM. viability rescue, % at 10 µM. hit rate 0.38% among 220,000;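 active means activation, scaled between plate controls, above about 75%, limit read from the data; inactive means activation under that limit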;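 further: 0% = zVAD with DMSO and 100% = DMSO alone without zVAD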
# Tb hexokinase = blocks Trypanosoma brucei hexokinase 1 activity; recombinant TbHK1, G6PDH-coupled NADH A340; inhibition, % at 10 µM; hit rate 0.11% among 220,000;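 active means inhibition of 50% or more in the single-dose primary screen; inactive means inhibition below 50%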
# zVAD necrop conf = confirmed blocker of zVAD induced death in L929 cells. shares compounds with L929 necroptosis. L929 zVAD-induced necroptosis rescue, ATP luminescence, 24 h. activation (protection from necroptosis), % at 10 µM. hit rate 16% among 760;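 active means mean protection from necroptosis of at least 50% over duplicate tests; inactive means mean protection below 50%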;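 further: 0% = cells with zVAD alone and 100% = vehicle cells without zVAD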
# G6PDH ctr = Leuconostoc glucose-6-phosphate dehydrogenase inhibition, counter-screen; inhibition, % at 10 µM; shares compounds with Tb hexokinase; hit rate 7% among 210; purified G6PDH, NADH absorbance, 1 h;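 active means at least 50% inhibition in the glucose-6-phosphate dehydrogenase coupled counterscreen; inconclusive means no clear call, values can overlap the other calls; inactive means inhibition below 50%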
# TbHK1 rescreen = confirmation of Trypanosoma brucei hexokinase 1 inhibitors; shares compounds with Tb hexokinase; recombinant TbHK1, G6PDH-coupled NADH A340 absorbance; inhibition, % at 10 µM; hit rate 10% among 210; AID 2560;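 active means inhibition of at least 50% in both of the two screening runs; inconclusive means at least 50% in one run, below 50% in the other; inactive means inhibition below 50% in both runs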;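 further: 0% and 100% set by the maximum and minimum signal control wells on each plate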
# RBBP9 confirm = human RBBP9 inhibition, confirmation; recombinant RBBP9, FP-Rh probe fluorescence polarization; shares compounds with RBBP9 inhibitor; AID 1537; inhibition, % at 7.94 µM; hit rate 36% among 410;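 active means inhibition above the hit cutoff derived for the primary screen, cut at about 15% in these data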;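 further: 0% = RBBP9 with DMSO and 100% = wells lacking RBBP9 protein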
# Lipid drop inh = confirmation of inhibitors of hepatic lipid droplet formation. shares compounds with Hep lipid drop. AML12 mouse hepatocytes, BODIPY lipid droplet imaging; droplets induced with 100 µM oleic acid. inhibition, % at 5.2 µM. hit rate 65% among 870. AID 463183;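 active means inhibition of lipid droplet metric at least 50%, with more than 300 cells in each of four replicates; inconclusive means wells under 300 cells, flagged as toxic or low count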;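 further: plate controls were DMSO with oleic acid for no effect and 5 µM Triacsin-C for full effect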
# AML12 cytotox = counter-screen for cytotoxicity in AML12 mouse hepatocytes. shares compounds with Hep lipid drop. DAPI nuclear morphology cytotoxicity imaging; hits give high values; cells fed 100 µM oleate overnight. z-score at 5 µM. hit rate 3% among 870. AID 463200; in the data active means z-score above about 6.3;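 further: compound exposure lasted overnight at 37 °C before fixation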
# PfM18AAP inh-2 = confirmation of Plasmodium falciparum M18 aspartyl aminopeptidase inhibitors; shares compounds with PfM18AAP inh-1; recombinant PfM18AAP, H-Glu-NHMec fluorogenic cleavage; inhibition, % at 7.35 µM; hit rate 28% among 2,400; AID 2170;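 active means mean inhibition over replicate wells above the hit cutoff set for the earlier primary screen, cut at about 29% in these data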;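 further: 0% = median of test compound wells and 100% = 2 mM ZnCl2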
# CTSL1 confirm = counter-screen for PFM18AAP inhibitors: confirmation of human cathepsin L inhibitors | 2,400 tested, under 10 active | shares compounds with PfM18AAP inh-1 | purified cathepsin L1, Z-Leu-Arg-MCA fluorescence | inhibition, % at 5.96 µM;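 active means average inhibition across replicates above the hit cutoff set in the earlier primary screen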;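 further: 0% = median of test compound wells and 100% = Z-Phe-Ala-diazomethylketone 1 µM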
# Target sequence (P07711 whole entry, looked up): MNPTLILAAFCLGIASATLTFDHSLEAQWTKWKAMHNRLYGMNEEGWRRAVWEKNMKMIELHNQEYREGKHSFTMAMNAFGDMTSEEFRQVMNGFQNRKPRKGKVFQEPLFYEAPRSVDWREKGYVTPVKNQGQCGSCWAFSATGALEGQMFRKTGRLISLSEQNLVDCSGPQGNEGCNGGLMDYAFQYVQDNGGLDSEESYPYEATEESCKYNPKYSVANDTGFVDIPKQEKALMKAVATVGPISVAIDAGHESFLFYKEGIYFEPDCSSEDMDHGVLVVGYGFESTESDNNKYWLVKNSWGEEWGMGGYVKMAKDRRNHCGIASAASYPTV
# Active calls of the source: *; ? = inconclusive; . = not tested or not shown; ! = a repeat was not active.
SMILES,PfM18AAP inh-1,TNF necrop inh,RBBP9 inhibitor,Hep lipid drop,L929 necroptosis,Tb hexokinase,others
NNc1n[nH]c(=S)n1N,42.1*,-1.3,-11.9,-0.3,-0.1,-6.8,PfM18AAP inh-2=40.3*;CTSL1 confirm=2.9
CN1CCN2c3ccc(N)cc3CC3(C(=O)NC(=O)NC3=O)C2C1 (stereo not drawn),43.7*,-0.8,20.5*,7.5,-0.4,-9.9,RBBP9 confirm=64.9*;PfM18AAP inh-2=-44.6;CTSL1 confirm=1.9
CCN(CC)c1ccc(N=Cc2c(O)n(-c3cc(OC)ccc3OC)c(=O)[nH]c2=O)cc1,33.5*,-0.9,1.2,39.6,3.6,-34.8,
O=c1c2ccccc2[se]n1-c1ccccc1,93.6*,-6.5,-83.8,-29.2,1.3,91.2*,G6PDH ctr=1.9;TbHK1 rescreen=90.0*;PfM18AAP inh-2=96.5*;CTSL1 confirm=-1.9
c1ccc(-c2[nH]c[n+](CC3CO3)c2-c2ccccc2)cc1 (stereo not drawn),-6.5,0.5,-4.2,6.7,1.9,68.7*,
Cc1cc(O)c2c(c1)OC(C)(C)C1=C2CC(C)CC1 (stereo not drawn),1.8,.,.,-8.2,.,.,
COc1cccc(CC(=O)N(C)C2CCCN(Cc3ccccc3F)C2)c1 (stereo not drawn),-2.7,.,.,-22.0,.,.,
CN1/C(=C\C=C\C2=[N+](C)c3ccc4ccccc4c3C2(C)C)C(C)(C)c2ccccc21,1.1,-14.9,131.6*,.,16.3,32.2,
Oc1ccc(C[C@H]2NCCc3cc(O)c(O)cc32)cc1O,81.9*,.,.,1.1,.,.,
CN(C)C1C(=O)C(C(N)=O)=C(O)C2(O)C(=O)C3=C(O)c4c(O)cccc4C(C)(O)C3C(O)C12 (stereo not drawn),55.6*,.,.,-11.6,.,.,PfM18AAP inh-2=-21.3;CTSL1 confirm=0.8
O=C1/C(=C\c2ccc(Cl)c(Cl)c2)N2CCC1CC2,-0.1,-2.9,1.0,-20.6,-0.4,-7.9,
C=CCn1c(O)c(C(CC)=Nc2cccc(C(F)(F)F)c2)c(=O)[nH]c1=O,6.4,-1.0,-7.0,.,0.5,-6.7,
C/C(=C\c1ccc(N(C)C)cc1)[N+](=O)[O-],12.1,-20.8,-2.2,.,-0.5,0.2,
Cc1ccc2c(c1)N(C(=O)CCC(=O)N1CCC3(CC1)OCCO3)CCO2,1.5,.,.,-13.5,.,.,
CCOc1cc2c(cc1OCC)-n1cccc1C(c1ccc(C(C)C)cc1)NC2 (stereo not drawn),4.8,.,.,9.4,.,.,
CC(C)[C@]12O[C@H]1[C@@H]1O[C@]13[C@]1(O[C@H]1C[C@H]1C4=C(CC[C@@]13C)C(=O)OC4)[C@@H]2O,0.0,.,-5.7,87.2*,.,.,
C/C(=N\N1CCCCCC1)c1c(O)n(-c2ccccc2C)c(=O)[nH]c1=O,-1.8,0.5,-5.2,-14.4,-0.1,-2.0,
c1cncc(C2CCCCN2)c1 (stereo not drawn),-12.3,0.3,-4.1,-6.7,0.7,-1.5,
COc1ccc(CN2C(=O)NC(=O)/C(=C/c3ccc([N+](=O)[O-])o3)C2=O)cc1,4.9,0.1,-11.6,13.1,0.7,5.8,
Cc1cc([N+](=O)[O-])c2ccccc2[n+]1[O-],8.2,-28.4,-5.7,-39.9,81.0*,-14.5,zVAD necrop conf=66.6*
C/C(CC(c1ccccc1)c1c(O)c2ccccc2oc1=O)=N\Nc1ccc([N+](=O)[O-])cc1[N+](=O)[O-] (stereo not drawn),35.8*,1.2,7.5,-1.4,0.0,-30.6,PfM18AAP inh-2=-28.0;CTSL1 confirm=-1.2
CC1CCC/C=C/C2CC(O)CC2C(O)/C=C/C(=O)O1 (stereo not drawn),-11.2,3.9,6.7,109.7*,0.4,-7.8,Lipid drop inh=114.2*;AML12 cytotox=16.8*
Cc1cccc(C)c1OP(N)(=O)OCC(F)(F)F (stereo not drawn),6.3,0.4,0.8,10.0,0.4,33.7,
COC(=O)C1CN(C#N)N(c2ccc(Cl)cc2)C12c1ccccc1-c1ccccc12 (stereo not drawn),1.6,-23.1,-6.9,131.4*,0.7,1.0,Lipid drop inh=?;AML12 cytotox=35.6*
CN(C)c1ccc(/C=C/[N+](=O)[O-])cc1,31.2*,-1.4,1.0,-9.0,0.1,4.5,
SMILES,PfM18AAP inh-1,TNF necrop inh,RBBP9 inhibitor,Hep lipid drop,L929 necroptosis,Tb hexokinase,others
CC(C)c1ccccc1OCC(=O)N1CCCN(C)CC1,4.7,.,.,16.7,.,.,
C[C@H]1CCC[C@@H](O)CCC/C=C/c2cc(O)cc(O)c2C(=O)O1,7.0,13.0,1.3,.,79.1*,-3.1,zVAD necrop conf=0.6
COc1cc(/C=C2\C(=O)NC(=O)N(c3ccccc3)C2=O)cc(OC)c1O,35.6*,1.0,-5.2,1.8,0.7,-32.1,PfM18AAP inh-2=-38.7;CTSL1 confirm=5.7
CN1/C(=C\C=Nc2ccccc2)C(C)(C)c2ccccc21,1.1,-7.6,-8.6,.,-0.2,-5.6,
CCn1nc(-c2ccccc2)nc2c(=O)n(C)c(=O)nc1-2,6.7,-16.3,-10.9,-23.2,3.3,69.4*,G6PDH ctr=33.7;TbHK1 rescreen=38.4
CCC(CO)NC(=O)C1C=C2c3cccc4[nH]cc(c34)CC2N(C)C1 (stereo not drawn),13.4,0.1,-3.4,-4.0,1.4,-17.8,
C[C@H]1CCC[C@H](O)CCCCCc2cc(O)cc(O)c2C(=O)O1,1.1,8.4,-4.2,.,0.1,3.6,
COC(=O)C1C=C2c3cccc4[nH]cc(c34)CC2N(C)C1 (stereo not drawn),25.0,-3.9,21.3*,7.9,-0.7,-19.7,
Cc1ccc(OCCOc2cccc(C=C3C(=O)NC(=O)NC3=O)c2)c(C)c1,7.7,.,.,2.3,.,.,
Oc1ccc2c3c1O[C@H]1c4[nH]c5ccccc5c4C[C@@]4(O)C(C2)N(CC2CC2)CC[C@]314,8.8,.,-1.3,-38.6,.,.,
